Values belong to the molecule of their own block, whether it stands above or below them.
Assays:
[1] = target: T1, Gamma-aminobutyric acid receptor subunit alpha-2 (Homo sapiens) (UniProt P47869); test: Maximum percent potentiation against gamma-aminobutyric acid (GABA) A receptor, alpha 2; conditions: Xenopus laevis
T1 sequence (whole entry): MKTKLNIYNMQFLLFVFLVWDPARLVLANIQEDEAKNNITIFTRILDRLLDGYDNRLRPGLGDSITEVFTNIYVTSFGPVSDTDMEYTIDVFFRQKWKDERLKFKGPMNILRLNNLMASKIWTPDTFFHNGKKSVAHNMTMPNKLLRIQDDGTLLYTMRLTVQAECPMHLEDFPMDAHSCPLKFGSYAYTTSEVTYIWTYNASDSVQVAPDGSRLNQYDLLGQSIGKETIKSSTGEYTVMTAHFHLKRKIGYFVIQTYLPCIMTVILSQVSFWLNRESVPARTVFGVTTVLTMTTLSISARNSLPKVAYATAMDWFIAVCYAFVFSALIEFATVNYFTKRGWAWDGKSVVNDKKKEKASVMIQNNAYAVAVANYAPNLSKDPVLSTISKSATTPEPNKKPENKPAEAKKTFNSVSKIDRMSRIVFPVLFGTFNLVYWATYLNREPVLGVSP
In short: (§1)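 Xenopus laevis oocytes were injected with human cRNA for the α, β and γ subunits needed to express each receptor subtype (α1, α2, α3 or α5). Electrophysiological recording was used to read potentiation, and the effective concentration and maximal percent potentiation were derived from it.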

[2] = target: T2, Gamma-aminobutyric acid receptor subunit alpha-2 (Homo sapiens, UniProt P47869); test: Effective concentration against gamma-aminobutyric acid (GABA) A receptor, alpha 2; parameters: species or system Xenopus laevis; in short: as §1
T2 sequence (P47869 whole entry): T1 sequence (whole entry)

[3] = target: T3, Gamma-aminobutyric acid receptor subunit alpha-3 (Homo sapiens) (UniProt P34903); test: Maximum percent potentiation against gamma-aminobutyric acid (GABA) A receptor, alpha 3; conditions: Xenopus laevis; in short: as §1
T3 sequence (whole entry): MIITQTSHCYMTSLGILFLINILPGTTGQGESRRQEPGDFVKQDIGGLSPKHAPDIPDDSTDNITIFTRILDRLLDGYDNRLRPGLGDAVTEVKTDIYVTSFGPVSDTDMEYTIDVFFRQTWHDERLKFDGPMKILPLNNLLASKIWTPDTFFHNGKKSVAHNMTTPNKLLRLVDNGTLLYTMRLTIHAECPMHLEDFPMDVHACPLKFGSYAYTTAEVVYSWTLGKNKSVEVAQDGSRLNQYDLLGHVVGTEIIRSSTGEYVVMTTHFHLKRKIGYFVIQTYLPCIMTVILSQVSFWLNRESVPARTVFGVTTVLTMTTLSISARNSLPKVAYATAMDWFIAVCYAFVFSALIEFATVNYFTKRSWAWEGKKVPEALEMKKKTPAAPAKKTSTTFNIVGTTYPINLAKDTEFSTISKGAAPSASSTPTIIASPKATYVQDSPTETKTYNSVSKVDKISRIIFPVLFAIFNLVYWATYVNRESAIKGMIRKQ

[4] = target: T4, Gamma-aminobutyric acid receptor subunit alpha-3 (Homo sapiens, UniProt P34903); test: Effective concentration against gamma-aminobutyric acid (GABA) A receptor, alpha 3; parameters: species or system Xenopus laevis; in short: as §1
T4 sequence (P34903 whole entry): T3 sequence (whole entry)

[5] = target: T5, Gamma-aminobutyric acid receptor subunit alpha-5 (Homo sapiens) (UniProt P31644); test: Maximum percent potentiation against gamma-aminobutyric acid (GABA) A receptor, alpha 5; conditions: Xenopus laevis; in short: as §1
T5 sequence (whole entry): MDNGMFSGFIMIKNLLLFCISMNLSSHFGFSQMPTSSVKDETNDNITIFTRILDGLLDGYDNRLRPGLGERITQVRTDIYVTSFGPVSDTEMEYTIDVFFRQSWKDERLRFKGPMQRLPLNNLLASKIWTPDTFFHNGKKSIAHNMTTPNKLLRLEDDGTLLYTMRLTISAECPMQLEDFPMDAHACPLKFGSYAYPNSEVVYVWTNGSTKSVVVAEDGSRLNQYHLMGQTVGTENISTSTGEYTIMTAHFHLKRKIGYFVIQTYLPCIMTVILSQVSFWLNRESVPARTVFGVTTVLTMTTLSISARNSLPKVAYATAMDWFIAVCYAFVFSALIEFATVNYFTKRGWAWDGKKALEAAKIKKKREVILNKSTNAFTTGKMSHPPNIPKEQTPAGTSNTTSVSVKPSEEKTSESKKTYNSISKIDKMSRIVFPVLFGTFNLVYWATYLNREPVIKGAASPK

[6] = target: GABA-A receptor; anion channel; test: Binding affinity was determined by displacement of [3H]flumazenil from rat cortex homogenates; type: functional
In short: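 Displacement of [3H]flumazenil from rat cortex homogenates. Values are averages (±SD); some analogues were run once as a single set of triplicates. NA means an IC50 was not achieved at the highest dose tested.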

[7] = target: T6, Gamma-aminobutyric acid receptor subunit alpha-1 (Homo sapiens) (UniProt P14867); test: Maximum percent potentiation against gamma-aminobutyric acid (GABA) A receptor, alpha 1; conditions: Xenopus laevis; in short: as §1
T6 sequence (whole entry): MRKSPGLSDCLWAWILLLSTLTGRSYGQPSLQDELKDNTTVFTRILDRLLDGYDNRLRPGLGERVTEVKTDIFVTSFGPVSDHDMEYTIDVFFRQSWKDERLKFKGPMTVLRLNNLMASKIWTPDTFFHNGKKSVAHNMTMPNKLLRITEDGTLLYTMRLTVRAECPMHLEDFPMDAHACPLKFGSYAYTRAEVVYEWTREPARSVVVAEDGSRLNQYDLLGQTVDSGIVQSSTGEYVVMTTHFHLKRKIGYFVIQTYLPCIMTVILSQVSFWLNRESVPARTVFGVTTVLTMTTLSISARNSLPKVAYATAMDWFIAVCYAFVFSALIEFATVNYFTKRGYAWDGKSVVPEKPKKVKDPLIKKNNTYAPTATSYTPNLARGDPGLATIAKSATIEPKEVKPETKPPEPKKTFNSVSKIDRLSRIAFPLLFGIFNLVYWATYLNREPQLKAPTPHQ

[8] = target: T7, Gamma-aminobutyric acid receptor subunit alpha-5 (Homo sapiens, UniProt P31644); test: Effective concentration against Gamma-aminobutyric acid A receptor, alpha 5; parameters: species or system Xenopus laevis; in short: as §1
T7 sequence (P31644 whole entry): T5 sequence (whole entry)

[9] = target: T8, Gamma-aminobutyric acid receptor subunit alpha-1 (Homo sapiens, UniProt P14867); test: Effective concentration against gamma-aminobutyric acid (GABA) A receptor, alpha 1; parameters: species or system Xenopus laevis; in short: as §1
T8 sequence (P14867 whole entry): T6 sequence (whole entry)

- Activity [1]: 44%
- EC50 [2]: 0.084 µM
- Activity [3]: 35%
- EC50 [4]: 0.117 µM
- Activity [5]: 0%
- Ki [6]: 0.133 µM
- Activity [7]: 0%
Structure (SMILES): Oc1nc2c(c3nc(-c4ccccc4F)cn13)CN(c1ncccn1)CC2

- Ki [6]: 0.064 µM
Structure (SMILES): CCOC(=O)N1CCc2nc(O)n3cc(-c4ccccc4F)nc3c2C1

- Ki [6]: 0.0029 µM
Structure (SMILES): CC(c1ccccc1)N1CCc2nc(O)n3cc(-c4ccccc4F)nc3c2C1 (stereo unspecified)

- Ki [6]: 0.051 µM
Structure (SMILES): CC(C)N1CCc2nc(O)n3cc(-c4ccccc4F)nc3c2C1

- EC50 [2]: 0.02 µM
- EC50 [4]: 0.02 µM
- EC50 [8]: 0.074 µM
- Ki [6]: 0.0013 µM
- EC50 [9]: 0.018 µM
Structure (SMILES): O=c1[nH]c2c(c3nc(-c4ccccc4F)cn13)CN(Cc1ccccc1)CC2

- Ki [6]: 0.083 µM
Structure (SMILES): Oc1nc2c(c3nc(-c4ccccc4F)cn13)CN(CCc1ccccc1)CC2

- EC50 [2]: 0.143 µM
- Ki [6]: 0.0026 µM
- EC50 [9]: 0.028 µM
Structure (SMILES): COc1ccc(-c2cn3c(=O)[nH]c4c(c3n2)CN(Cc2ccccc2)CC4)cc1

- Ki [6]: 0.071 µM
Structure (SMILES): Oc1nc2c(c3nc(-c4cccc(Cl)c4)cn13)CN(Cc1ccccc1)CC2

- EC50 [2]: 0.101 µM
- EC50 [4]: 0.023 µM
- Ki [6]: 0.0014 µM
- EC50 [9]: 0.056 µM
Structure (SMILES): O=c1[nH]c2c(c3nc(-c4ccccc4F)cn13)CN(Cc1cccnc1)CC2

- EC50 [2]: 0.245 µM
- Ki [6]: 0.021 µM
- EC50 [9]: 0.136 µM
Structure (SMILES): O=c1[nH]c2c(c3nc(-c4ccc(F)cc4)cn13)CN(Cc1ccccc1)CC2

- Activity [1]: 0%
- Activity [3]: 14%
- EC50 [4]: 0.935 µM
- Activity [5]: 0%
- Ki [6]: 0.056 µM
- Activity [7]: 0%
Structure (SMILES): CCN1CCc2nc(O)n3cc(-c4ccccc4F)nc3c2C1

- Ki [6]: 0.083 µM
Structure (SMILES): O=C(c1ccccc1)N1CCc2nc(O)n3cc(-c4ccccc4F)nc3c2C1

- Ki [6]: 0.24 µM
Structure (SMILES): COc1ccc(-c2cn3c(O)nc4c(c3n2)CN(C)CC4)cc1

- Ki [6]: 0.072 µM
Structure (SMILES): Oc1nc2c(c3nc(-c4cc(F)cc(F)c4)cn13)CN(Cc1ccccc1)CC2

- Ki [6]: 0.0006 µM
Structure (SMILES): COc1ccc(-c2cn3c(O)nc4c(c3n2)CN(Cc2ccccc2)CC4)c(F)c1

- Ki [6]: 0.23 µM
Structure (SMILES): CCCCOC(=O)N1CCc2nc(O)n3cc(-c4ccccc4F)nc3c2C1

- Ki [6]: 0.261 µM
Structure (SMILES): CCCC(=O)N1CCc2nc(O)n3cc(-c4ccccc4F)nc3c2C1

- Activity [1]: 58%
- Activity [3]: 49%
- Activity [5]: 44%
- Activity [7]: 40%
Structure (SMILES): Oc1nc2c(c3nc(-c4ccccc4F)cn13)CN(Cc1c[nH]cn1)CC2

- Activity [1]: 76%
- Activity [3]: 120%
- Activity [5]: 31%
- Activity [7]: 56%
Structure (SMILES): Oc1nc2c(c3nc(-c4ccccc4F)cn13)CN(Cc1ccccc1)CC2

- Ki [6]: 0.045 µM
Structure (SMILES): COc1ccc(-c2cn3c(O)nc4c(c3n2)CN(C)CC4)c(F)c1

- Ki [6]: 0.092 µM
Structure (SMILES): O=C(c1cccnc1)N1CCc2nc(O)n3cc(-c4ccccc4F)nc3c2C1

- Activity [1]: 115%
- Activity [7]: 123%
Structure (SMILES): COc1cccc(-c2cn3c(O)nc4c(c3n2)CN(Cc2ccccc2)CC4)c1

- Activity [1]: 18%
- Activity [3]: 20%
- Activity [5]: 0%
- Activity [7]: 5%
Structure (SMILES): C=CCN1CCc2nc(O)n3cc(-c4ccccc4F)nc3c2C1

- Ki [6]: 0.147 µM
Structure (SMILES): Oc1nc2c(c3nc(-c4ccccc4F)cn13)CN(CCCc1ccccc1)CC2
